Series [1] has as its system HCT-116. In words: Antiproliferative activity against human HCT116 cells assessed as reduction in cell viability after 48 hrs by MTT assay. Format: functional, cell-based. To be noted: HCT-116, 48 h.
The target in series [2] is T1, Phosphatidylinositol 4,5-bisphosphate 3-kinase catalytic subunit delta isoform (Homo sapiens, UniProt O00329).
T1 sequence (O00329 whole entry): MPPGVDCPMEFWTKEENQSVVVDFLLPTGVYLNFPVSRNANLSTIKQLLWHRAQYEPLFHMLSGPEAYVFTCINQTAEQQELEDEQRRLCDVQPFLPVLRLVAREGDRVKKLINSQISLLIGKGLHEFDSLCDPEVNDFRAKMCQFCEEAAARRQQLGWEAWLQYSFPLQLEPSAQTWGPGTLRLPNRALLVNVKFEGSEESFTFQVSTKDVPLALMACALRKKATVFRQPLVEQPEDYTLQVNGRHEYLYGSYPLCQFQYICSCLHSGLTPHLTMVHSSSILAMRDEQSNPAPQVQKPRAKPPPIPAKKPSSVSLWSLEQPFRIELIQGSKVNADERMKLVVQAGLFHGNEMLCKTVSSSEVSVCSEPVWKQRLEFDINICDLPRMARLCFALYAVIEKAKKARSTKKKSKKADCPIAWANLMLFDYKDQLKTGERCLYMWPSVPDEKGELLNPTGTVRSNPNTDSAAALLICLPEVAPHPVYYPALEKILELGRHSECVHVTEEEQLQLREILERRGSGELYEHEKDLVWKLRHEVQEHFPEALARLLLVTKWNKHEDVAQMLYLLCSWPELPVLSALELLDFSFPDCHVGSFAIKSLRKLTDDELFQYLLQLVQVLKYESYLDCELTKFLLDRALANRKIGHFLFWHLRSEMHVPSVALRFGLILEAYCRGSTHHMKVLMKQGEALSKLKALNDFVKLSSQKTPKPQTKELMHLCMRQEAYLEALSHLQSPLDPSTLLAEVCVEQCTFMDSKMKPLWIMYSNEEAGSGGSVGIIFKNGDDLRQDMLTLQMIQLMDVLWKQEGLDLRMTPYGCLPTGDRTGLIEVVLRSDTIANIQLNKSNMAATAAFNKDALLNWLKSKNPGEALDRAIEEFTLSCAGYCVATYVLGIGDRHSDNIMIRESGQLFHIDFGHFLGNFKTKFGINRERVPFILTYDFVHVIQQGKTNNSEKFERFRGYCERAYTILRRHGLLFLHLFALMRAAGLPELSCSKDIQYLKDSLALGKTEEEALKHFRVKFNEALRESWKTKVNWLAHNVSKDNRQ
In words: Inhibition of PI3Kdelta (unknown origin) using diC8-PI(4,5)P2 as substrate incubated for 3 hrs in presence of ATP by fluorescence polarization assay. In a few lines:
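Fluorescence polarization competition assay, 10 μL reactions at pH 7: 2.5 mM MgCl₂, 5 mM HEPES, ATP, 10 mM DTT, 50 ng PI3K isoform, diC8-PI(4,5)P2 substrate. After 3 h at room temperature, reactions were chelator-quenched. Phosphoinositide binding protein and fluorophore-labelled tracer were added, then 1 h dark equilibration and polarization read.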

The nature of series [3]: Cytotoxicity against human 293T cells. Format: cell-based. To be noted: HEK-293T cells.
Series [4] addresses T2, Phosphatidylinositol 4,5-bisphosphate 3-kinase catalytic subunit alpha isoform (Homo sapiens, UniProt P42336). Kind of series: Inhibition of PI3K-alpha in human HCT116 cells assessed as decrease in phosphorylated Akt protein expression level measured after 24 hrs by Western blot analysis. The format is cell-based. In a few lines: (§1)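 HCT-116 cells exposed for 24 h at 0.25, 0.5 and 1 μM, lysed in RIPA buffer, and analysed by SDS-PAGE/PVDF Western blot for p-Akt (Ser473) and p-S6K. β-actin internal control; densitometry mean ± SEM, n = 3.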

The target in series [5] is T2, Phosphatidylinositol 4,5-bisphosphate 3-kinase catalytic subunit alpha isoform. Kind of series: Inhibition of PI3K-alpha in human HCT116 cells assessed as decrease in phosphorylated S6K protein expression level measured after 24 hrs by Western blot analysis. The format is cell-based. In outline:
as §1

For series [6], the system named is HCT-116. In words: Cell cycle arrest in human HCT116 cells assessed as accumulation at G1 phase at 0.25 uM measured after 24 hrs by propidium iodide staining based flow cytometry analysis (reference value: 42.01 %). Format: functional.
Series [7] deals with HCT-116. Kind of series: Cell cycle arrest in human HCT116 cells assessed as accumulation at G2 phase at 0.25 uM measured after 24 hrs by propidium iodide staining based flow cytometry analysis (reference value: 7.86 %). The format is functional.
Series [8] has as its system HCT-116. Kind of series: Cell cycle arrest in human HCT116 cells assessed as accumulation at G1 phase at 0.5 uM measured after 24 hrs by propidium iodide staining based flow cytometry analysis (reference value: 42.01 %). The format is functional.
In series [9] the test system is HCT-116. Kind of series: Cell cycle arrest in human HCT116 cells assessed as accumulation at G2 phase at 0.5 uM measured after 24 hrs by propidium iodide staining based flow cytometry analysis (reference value: 7.86 %). Format: functional.
Series [10] has as its system HCT-116. Kind of series: Cell cycle arrest in human HCT116 cells assessed as accumulation at S phase at 1 uM measured after 24 hrs by propidium iodide staining based flow cytometry analysis (reference value: 50.12 %). The format is functional.
Series [11] relates to HCT-116. Kind of series: Induction of apoptosis in human HCT116 cells assessed as early apoptotic cells at 0.25 uM measured after 24 hrs by annexin-v-FITC/propidium iodide staining based FACScan flow cytometry analysis (reference value: 10.0 %). The format is functional.
Series [12] concerns HCT-116. In words: Induction of apoptosis in human HCT116 cells assessed as necrotic cells at 0.25 uM measured after 24 hrs by annexin-v-FITC/propidium iodide staining based FACScan flow cytometry analysis (reference value: 1.87 %). The format is functional.
The subject of series [13] is HCT-116. In words: Induction of apoptosis in human HCT116 cells assessed as viable cells at 0.5 uM measured after 24 hrs by annexin-v-FITC/propidium iodide staining based FACScan flow cytometry analysis (reference value: 78.5 %). To be noted: HCT-116, 24 h, read-out: Activity. Format: functional.
Series [14] has as its system HCT-116. In words: Induction of apoptosis in human HCT116 cells assessed as necrotic cells at 0.5 uM measured after 24 hrs by annexin-v-FITC/propidium iodide staining based FACScan flow cytometry analysis (reference value: 1.87 %). Format: functional.
Series [15] deals with HCT-116. Kind of series: Induction of apoptosis in human HCT116 cells assessed as viable cells at 1 uM measured after 24 hrs by annexin-v-FITC/propidium iodide staining based FACScan flow cytometry analysis (reference value: 78.5 %). Format: functional. To be noted: HCT-116, 24 h, read-out: Activity.
Series [16] has as its system HCT-116. Kind of series: Induction of apoptosis in human HCT116 cells assessed as late apoptotic cells at 1 uM measured after 24 hrs by annexin-v-FITC/propidium iodide staining based FACScan flow cytometry analysis (reference value: 9.61 %). The format is functional.
In series [17] the test system is HCT-116. In words: Induction of apoptosis in human HCT116 cells assessed as necrotic cells at 1 uM measured after 24 hrs by annexin-v-FITC/propidium iodide staining based FACScan flow cytometry analysis (reference value: 1.87 %). The format is functional.
In series [18] the test system is HCT-116. Kind of series: Induction of apoptosis in human HCT116 cells assessed as increase in cleaved caspase-3 protein level measured after 24 hrs by Western blot analysis. The format is functional, cell-based. In outline:
(§2)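 HCT-116 cells treated at 0.25, 0.5 and 1 μM for 24 h, lysed in RIPA buffer with PMSF. Proteins separated by SDS-PAGE (8% or 10%), transferred to PVDF and probed with primary antibodies and HRP secondaries. β-actin served as internal control; bands quantified as bar graphs.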

The test system of series [19] is HCT-116. In words: Induction of apoptosis in human HCT116 cells assessed as increase in cleaved caspase-9 protein level measured after 24 hrs by Western blot analysis. Format: functional, cell-based. In a few lines:
as §2

T2 sequence (P42336 whole entry, canonical isoform): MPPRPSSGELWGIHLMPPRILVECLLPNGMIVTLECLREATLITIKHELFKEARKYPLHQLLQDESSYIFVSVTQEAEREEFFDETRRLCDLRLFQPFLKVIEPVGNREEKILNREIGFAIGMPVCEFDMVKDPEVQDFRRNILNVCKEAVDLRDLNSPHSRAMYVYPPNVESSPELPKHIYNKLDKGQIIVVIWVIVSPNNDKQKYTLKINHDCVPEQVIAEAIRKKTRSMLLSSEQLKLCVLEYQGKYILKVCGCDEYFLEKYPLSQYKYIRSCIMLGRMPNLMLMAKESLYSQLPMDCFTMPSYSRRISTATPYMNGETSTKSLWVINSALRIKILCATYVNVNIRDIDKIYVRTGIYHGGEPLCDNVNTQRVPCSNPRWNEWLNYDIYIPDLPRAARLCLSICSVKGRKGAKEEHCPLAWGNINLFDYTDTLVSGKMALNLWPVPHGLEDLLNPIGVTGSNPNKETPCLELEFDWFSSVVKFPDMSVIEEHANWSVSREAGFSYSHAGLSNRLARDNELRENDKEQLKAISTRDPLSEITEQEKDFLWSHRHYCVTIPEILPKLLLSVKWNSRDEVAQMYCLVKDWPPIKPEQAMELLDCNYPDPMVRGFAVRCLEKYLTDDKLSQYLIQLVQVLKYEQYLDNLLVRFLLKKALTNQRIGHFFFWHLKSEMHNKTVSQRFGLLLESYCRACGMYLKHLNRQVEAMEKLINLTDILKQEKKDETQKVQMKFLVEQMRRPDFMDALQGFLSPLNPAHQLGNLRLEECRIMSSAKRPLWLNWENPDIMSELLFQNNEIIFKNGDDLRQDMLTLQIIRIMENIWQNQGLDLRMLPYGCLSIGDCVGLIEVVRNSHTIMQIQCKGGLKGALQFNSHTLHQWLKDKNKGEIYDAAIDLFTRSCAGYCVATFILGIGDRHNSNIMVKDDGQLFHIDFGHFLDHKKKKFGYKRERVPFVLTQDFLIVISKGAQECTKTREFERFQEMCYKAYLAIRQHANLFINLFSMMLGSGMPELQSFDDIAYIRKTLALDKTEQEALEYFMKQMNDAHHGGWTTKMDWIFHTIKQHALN

Take `O=c1oc2ccccc2c2nn(CN3CCN(S(=O)(=O)c4ccc(Cl)c([N+](=O)[O-])c4)CC3)cc12`: the IC50 came out at 30 nM with HCT-116 [1] and 120 nM in series [2]. The compound further returned a CC50 in [3] of 386000 nM. Besides, the inhibition result in series [4] and in [5] was “Dose-dependent effect” throughout. Moreover, the Activity in the series on HCT-116 [6] came out at 46.87%; in the series with HCT-116 [7], 10.73%; in the series with HCT-116 [8], 50.95%; with HCT-116 [9] it was 9.52%; with HCT-116 [10], 33.78%; in the series with HCT-116 [11], 16.1%. Besides, the Activity was 6.98% in the series on HCT-116 [12]; 6.04% with HCT-116 [14]; 36.9% in the series with HCT-116 [16]; 1.04% in the series with HCT-116 [17]; “Dose-dependent effect” with HCT-116 [18]; “Dose-dependent effect” in the series with HCT-116 [19]. Also, the viability at 0.5 µM in the series on HCT-116 [13] was found to be 46%. Moreover, in the series with HCT-116 [15], the viability at 1 µM turned out to be 36.6%.

The record behind these values is ChEMBL document CHEMBL4359902, “Development of novel chromeno[4,3-c]pyrazol-4(2H)-one derivates bearing sulfonylpiperazine as antitumor inhibitors targeting PI3Kα” (Eur J Med Chem, 2019).
